One data set relates to L1210. Kind of data set: Cytotoxicity against mouse L1210 cells after 72 hrs by MTT assay. It counts as functional, cell-based. The conditions noted are these: L1210, 72 h. A digest of the protocol:
(§1)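 Murine B16 melanoma and L1210 lymphoma cells in culture were exposed to compound continuously for 72 h. Viability was read by MTT assay, and IC₅₀ was derived from growth inhibition.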
On the technique in general: Formazan colour is commonly taken as a measure of viable cells.

For the next data set, the system named is B16. The data set is described as follows: Cytotoxicity against mouse B16 cells after 72 hrs by MTT assay. It is filed as functional, cell-based. The conditions noted are these: B16, 72 h. A digest of the protocol:
as §1

The next data set concerns HL-60(TB). The data set is described as follows: Growth inhibition of human HL-60(TB) cells. It is filed as functional.
The test system of the next data set is MOLT-4. The data set is described as follows: Growth inhibition of human MOLT4 cells. It is filed as functional.
A further data set concerns NCI-H23. The data set is described as follows: Growth inhibition of human NCI-H23 cells. It counts as functional.
For a further data set, the system named is NCI-H322M. The data set is described as follows: Growth inhibition of human NCI-H322M cells. It counts as functional.
The next data set concerns NCI-H522. Kind of data set: Growth inhibition of human NCI-H522 cells. It counts as functional.
In the next data set the test system is HCT-116. The data set is described as follows: Growth inhibition of human HCT116 cells. It counts as functional.
The subject of the next data set is SF-295. The data set is described as follows: Growth inhibition of human SF295 cells. It counts as functional.
A further data set relates to SF-539. The data set is described as follows: Growth inhibition of human SF539 cells. It counts as functional.
A further data set deals with SNB-19. The data set is described as follows: Growth inhibition of human SNB19 cells. It counts as functional.
The next data set relates to U-251. Kind of data set: Growth inhibition of human U251 cells. It is filed as functional.
The next data set deals with LOX IMVI. Kind of data set: Growth inhibition of human LOXIMVI cells. It is filed as functional.
Another data set relates to Malme-3M. Kind of data set: Growth inhibition of human MALME-3M cells. It counts as functional.
The subject of the next data set is SK-MEL-5. Kind of data set: Growth inhibition of human SK-MEL-5 cells. It is filed as functional.
A further data set concerns UACC-257. Kind of data set: Growth inhibition of human UACC257 cells. It is filed as functional.
The test system of a further data set is SK-OV-3. The data set is described as follows: Growth inhibition of human SKOV3 cells. It counts as functional.
The next data set relates to CAKI-1. The data set is described as follows: Growth inhibition of human Caki1 cells. It is filed as functional.
A further data set has as its system RXF 393. Kind of data set: Growth inhibition of human RXF393 cells. It counts as functional.
Another data set relates to MDA-MB-231. Kind of data set: Growth inhibition of human MDA-MB-231 cells. It counts as functional.
Another data set has as its system BT-549. The data set is described as follows: Growth inhibition of human BT549 cells. It counts as functional.
Another data set deals with T47D. Kind of data set: Growth inhibition of human T47D cells. It is filed as functional. The conditions noted are these: read-out: pTGI.
For data set [1], the system named is MDA-MB-435. The data set is described as follows: Cytotoxicity against human MDA-MB-435 cells after 48 hrs by SRB assay. It is filed as functional, cell-based. The conditions noted are these: MDA-MB-435, 48 h. For orientation: In SRB staining, fixed cells bind dye roughly in proportion to their protein.
The subject of another data set is A10. Kind of data set: Induction of interphase microtubule depolymerization in rat A10 cells. It is filed as functional, cell-based.
Data set [2] concerns MDA-MB-435. Kind of data set: Ratio of EC50 for interphase microtubule depolymerization in rat A10 cells to IC50 for cytotoxicity against human MDA-MB-435 cells. It is filed as functional.
The nature of data set [3]: Aqueous solubility of the compound. It counts as physicochemical. A digest of the protocol:
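Maximum aqueous solubility was measured with a modified filter-plate solubility protocol.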

≈ marks a conversion by molar mass, not a printed value.

This note sets out measurements from ChEMBL document CHEMBL1800024, “A novel class of trans-methylpyrazoline analogs of combretastatins: synthesis and in-vitro biological testing” (Eur J Med Chem, 2011).

As usually defined, the IC50 is the midpoint of a concentration-inhibition curve. A higher IC50 goes with weaker potency in that assay. One may read the GI50 as the concentration that inhibits growth by half. Lower therefore signals greater sensitivity of the cells. In general, EC50 refers to the concentration at which the effect is half-maximal. In general, solubility refers to the dissolved amount per volume that the medium holds. A higher solubility goes with a readily soluble substance.

Take `COc1cc([C@@H]2C(C)=NN(C(C)=O)[C@H]2c2ccc(Cl)cc2)cc(OC)c1OC` (relative stereo): the concentration for half-maximal inhibition (IC50) in the data set on L1210 and in the data set on B16 was > 100 µM throughout.
For `COc1cc([C@@H]2C(C)=NN(C(C)=O)[C@H]2c2ccc(Br)cc2)cc(OC)c1OC` (relative stereo), the half-maximal inhibitory concentration (IC50) with L1210 was 33 µM; in the data set with B16, > 100 µM.
For the molecule `COc1ccc([C@H]2[C@H](c3cc(OC)c(OC)c(OC)c3)C(C)=NN2C(C)=O)cc1O` (relative stereo), the IC50 in the data set on L1210 worked out at 3.3 µM; with B16, 6.8 µM; in the data set with MDA-MB-435 [1], 0.9 µM. Moreover, the GI50 in the data set on HL-60(TB) is 1.78 µM; in the data set on MOLT-4, 5.75 µM; in the data set on NCI-H23 it was 3.72 µM; in the data set on NCI-H322M, 4.27 µM; with NCI-H522 it was 0.372 µM; in the data set with HCT-116 it was 3.02 µM. The 50% growth inhibitory concentration (GI50) in the data set with SF-295 is 2.57 µM; in the data set with SF-539 it was 0.741 µM; with SNB-19 it was 4.37 µM; with U-251, 3.24 µM; in the data set with LOX IMVI it was 2.24 µM; in the data set on Malme-3M, 0.891 µM. Also, the GI50 is 1.17 µM in the data set on SK-MEL-5; > 100 µM in the data set on UACC-257; 2.19 µM in the data set on SK-OV-3; 5.37 µM in the data set with CAKI-1; 3.09 µM in the data set with RXF 393; 4.07 µM in the data set with MDA-MB-231. The GI50 with BT-549 is 1.45 µM. Moreover, the TGI is 7.76 µM in the data set with HL-60(TB) (read-out: pTGI (converted)); > 100 µM in the data set on MOLT-4 (read-out: pTGI); > 100 µM with NCI-H23 (read-out: pTGI); 51.3 µM with NCI-H322M (read-out: pTGI (converted)); 11.7 µM with NCI-H522 (read-out: pTGI (converted)); 34.7 µM in the data set on HCT-116 (read-out: pTGI (converted)). Further, the TGI was > 100 µM with SF-295 (read-out: pTGI); 4.37 µM with SF-539 (read-out: pTGI (converted)); > 100 µM in the data set with SNB-19 (read-out: pTGI); > 100 µM in the data set with U-251 (read-out: pTGI); > 100 µM in the data set on LOX IMVI (read-out: pTGI); > 100 µM in the data set on Malme-3M (read-out: pTGI). The TGI is 14.1 µM with SK-MEL-5 (read-out: pTGI (converted)); > 100 µM in the data set with UACC-257 (read-out: pTGI); 9.55 µM with SK-OV-3 (read-out: pTGI (converted)); > 100 µM in the data set on CAKI-1 (read-out: pTGI); > 100 µM in the data set on RXF 393 (read-out: pTGI); > 100 µM in the data set on MDA-MB-231 (read-out: pTGI). In addition, the TGI in the data set on BT-549 (read-out: pTGI) and with T47D was > 100 µM throughout. For the same molecule, the EC50 with A10 is 4.1 µM. Also, in the data set on MDA-MB-435 [2], the Ratio turned out to be 4.5. Besides, in data set [3], the concentration in solution (solubility) came to 372 µM (≈ 154 µg/mL).
For `COc1ccc([C@H]2[C@H](c3cc(OC)c(OC)c(OC)c3)C(C)=NN2C(C)=O)cc1OC` (relative stereo), the results for the 50% inhibitory concentration (IC50) in the data set on L1210 and in the data set on B16 were 34 µM and > 100 µM, respectively.
The like results for `COc1cc([C@@H]2C(C)=NN(C(C)=O)[C@H]2c2ccc(C)cc2)cc(OC)c1OC` (relative stereo) were, in that order, 6 µM and 45.5 µM.
As for `COc1ccc(/C=C\c2cc(OC)c(OC)c(OC)c2)cc1O` [COMBRETASTATIN A4], the 50% inhibitory concentration (IC50) is 0.003 µM in the data set with L1210 and 0.002 µM in the data set on B16.
Consider `COc1cc([C@@H]2C(C)=NN(C(C)=O)[C@H]2c2ccc([N+](=O)[O-])cc2)cc(OC)c1OC` (relative stereo), for which the concentration for half-maximal inhibition (IC50) in the data set with L1210 and with B16 was > 100 µM each time.
In the case of `COc1cc([C@@H]2C(C)=NN(C(C)=O)[C@H]2c2ccc(Cl)c(Cl)c2)cc(OC)c1OC` (relative stereo), the IC50 was 36 µM with L1210 and > 100 µM with B16.
As to `COc1cc([C@@H]2C(C)=NN(C(C)=O)[C@H]2c2ccccc2)cc(OC)c1OC` (relative stereo), the IC50 is 47 µM with L1210 and > 100 µM with B16.
The corresponding values for `COc1ccc([C@H]2[C@H](c3cc(OC)c(OC)c(OC)c3)C(C)=NN2C(C)=O)cc1` (relative stereo) are 8.4 µM and 95 µM.
As to `COc1ccc(OC)c([C@H]2[C@H](c3cc(OC)c(OC)c(OC)c3)C(C)=NN2C(C)=O)c1` (relative stereo), the IC50 in the data set on L1210 and in the data set with B16 was > 100 µM in each case.
On to `COc1cc([C@@H]2C(C)=NN(C(C)=O)[C@H]2c2cccc([N+](=O)[O-])c2)cc(OC)c1OC` (relative stereo), for which the 50% inhibitory concentration (IC50) in the data set with L1210 and with B16 was > 100 µM each time.
In the case of `COc1cc([C@@H]2C(C)=NN(C(C)=O)[C@H]2c2cc(OC)c(OC)c(OC)c2)cc(OC)c1OC` (relative stereo), the IC50 in the data set with L1210 and with B16 was > 100 µM throughout.
For the molecule `COc1ccc([C@H]2[C@H](c3cc(OC)c(OC)c(OC)c3)C(C)=NN2C(C)=O)cc1[N+](=O)[O-]` (relative stereo), the IC50 was 32.5 µM with L1210 and > 100 µM in the data set on B16.
